# Measurements from ChEMBL document CHEMBL3045286, “Citrus limonoids and their semisynthetic derivatives as antifeedant agents against Spodoptera frugiperda larvae. A structure-activity relationship study” (2002).
# Tested on: Spodoptera frugiperda
# Experiment: Antifeedant activity against larvae of Spodoptera frugiperda (fall armyworm) at 100 ppm measured every 30 min for 8 hr by binary choice assay relative to control
# Type: functional
# In short: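 Final-stadium larvae aged […], reared on wheatgerm diet, starved 2 h, then held singly in Petri dishes with control and treatment glass-fiber disks (2.1 cm). All disks carried 100 µL of 0.05 M sucrose. Treatment disks received compound in acetone and control disks acetone alone; disks were dried and weighed before and after. Ten larvae per compound. Feeding index = [(C − T)/(C + T)]%, mean ± SEM, Wilcoxon matched-pairs test.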
row,SMILES,AFI [%]
1,"CC1(C)OC(=O)CC[C@]2(C)[C@H]3CC[C@@]4(C)[C@@H](c5ccoc5)OC(=O)[C@H]5O[C@]54[C@]3(C)C(=O)C[C@@H]12 [1,2-DIDEHYDRO-OBACUNONE]",53
2,CC(=O)O[C@H]1CC(=O)OC(C)(C)[C@@H]2C[C@@H](O)[C@]3(C)[C@H](CC[C@@]4(C)[C@@H](c5ccoc5)OC(=O)[C@H]5O[C@@]534)[C@@]12C [7-ALPHA-NOMILOL],46
3,CC1(C)OC(=O)C=C[C@]2(C)[C@H]3CC[C@@]4(C)[C@@H](c5ccoc5)OC(=O)[C@H]5O[C@]54[C@]3(C)[C@H](O)C[C@@H]12 [7-ALPHA-OBACUNOL],53
4,CC(=O)O[C@@H]1C[C@H]2C(C)(C)OC(=O)C=C[C@]2(C)[C@H]2CC[C@@]3(C)[C@@H](c4ccoc4)OC(=O)[C@H]4O[C@]43[C@@]21C [7-ALPHA-OBACUNYL ACETATE],24
5,CC(=O)O[C@H]1CC(=O)OC(C)(C)[C@@H]2C[C@H](O)[C@]3(C)[C@H](CC[C@@]4(C)[C@@H](c5ccoc5)OC(=O)[C@H]5O[C@@]534)[C@@]12C [7-BETA-NOMILOL],35
6,CC(=O)O[C@H]1CC(=O)OC(C)(C)[C@@H]2C[C@H](OC(C)=O)[C@]3(C)[C@H](CC[C@@]4(C)[C@@H](c5ccoc5)OC(=O)[C@H]5O[C@@]534)[C@@]12C [7-BETA-NOMILYL ACETATE],46
7,CC1(C)OC(=O)C=C[C@]2(C)[C@H]3CC[C@@]4(C)[C@@H](c5ccoc5)OC(=O)[C@H]5O[C@]54[C@]3(C)[C@@H](O)C[C@@H]12 [7-BETA-OBACUNOL],35
8,CC(=O)O[C@H]1C[C@H]2C(C)(C)OC(=O)C=C[C@]2(C)[C@H]2CC[C@@]3(C)[C@@H](c4ccoc4)OC(=O)[C@H]4O[C@]43[C@]12C [7-BETA-OBACUNYL ACETATE],26
9,CC(=O)O[C@H]1C[C@H]2C(C)(C)O[C@H]3CC(=O)OC[C@]32[C@H]2CC[C@@]3(C)[C@@H](c4ccoc4)OC(=O)[C@H]4O[C@]43[C@]12C [EPI-LIMONYL ACETATE],26
10,CC1(C)O[C@H]2CC(=O)OC[C@]23[C@H]2CC[C@@]4(C)[C@@H]([C@H]5CCOC5)OC(=O)[C@H]5O[C@]54[C@]2(C)C(=O)C[C@@H]13 [EPI-PERHYDROLIMONIN],45
11,CC1(C)O[C@H]2CC(=O)OC[C@]23[C@H]2CC[C@@]4(C)[C@@H](c5ccoc5)OC(=O)[C@H]5O[C@]54[C@]2(C)[C@@H](O)C[C@@H]13 [EPILIMONOL],56
12,CO/N=C1\C[C@H]2C(C)(C)O[C@H]3CC(=O)OC[C@]32[C@H]2CC[C@@]3(C)[C@@H](c4ccoc4)OC(=O)[C@H]4O[C@]43[C@]12C [LIMONIN-7-METHOXIME],76
13,CC(=O)O/N=C1\C[C@H]2C(C)(C)O[C@H]3CC(=O)OC[C@]32[C@H]2CC[C@@]3(C)[C@@H](c4ccoc4)OC(=O)[C@H]4O[C@]43[C@]12C [LIMONIN-7-OXIME ACETATE],45
14,CC1(C)O[C@H]2CC(=O)OC[C@]23[C@H]2CC[C@@]4(C)[C@@H](c5ccoc5)OC(=O)[C@H]5O[C@]54[C@]2(C)/C(=N/O)C[C@@H]13 [LIMONIN-7-OXIME],68
15,CC1(C)O[C@H]2CC(=O)OC[C@]23[C@H]2CC[C@@]4(C)[C@H](c5ccoc5)OC(=O)[C@H]5O[C@]54[C@]2(C)C(=O)C[C@@H]13 [LIMONIN],87
16,CC1(C)O[C@H]2CC(=O)OC[C@]23[C@H]2CC[C@@]4(C)[C@@H](c5ccoc5)OC(=O)[C@H]5O[C@]54[C@]2(C)[C@H](O)C[C@@H]13 [LIMONOL],68
17,CC(=O)O[C@@H]1C[C@H]2C(C)(C)O[C@H]3CC(=O)OC[C@]32[C@H]2CC[C@@]3(C)[C@@H](c4ccoc4)OC(=O)[C@H]4O[C@]43[C@@]21C [LIMONYL ACETATE],45
18,CO/N=C1\C[C@H]2C(C)(C)OC(=O)C[C@H](OC(C)=O)[C@]2(C)[C@H]2CC[C@@]3(C)[C@@H](c4ccoc4)OC(=O)[C@H]4O[C@]43[C@]12C [NOMILIN-7-METHOXIME],38
19,CC(=O)O/N=C1\C[C@H]2C(C)(C)OC(=O)C[C@H](OC(C)=O)[C@]2(C)[C@H]2CC[C@@]3(C)[C@@H](c4ccoc4)OC(=O)[C@H]4O[C@]43[C@]12C [NOMILIN-7-OXIME ACETATE],41
20,CC(=O)O[C@H]1CC(=O)OC(C)(C)[C@@H]2C/C(=N\O)[C@]3(C)[C@H](CC[C@@]4(C)[C@@H](c5ccoc5)OC(=O)[C@H]5O[C@]543)[C@@]12C [NOMILIN-7-OXIME],35
21,CC(=O)O[C@H]1CC(=O)OC(C)(C)[C@@H]2CC(=O)[C@]3(C)[C@H](CC[C@@]4(C)[C@@H](c5ccoc5)OC(=O)[C@H]5O[C@]543)[C@@]12C [NOMILIN],56
22,CO/N=C1\C[C@H]2C(C)(C)OC(=O)C=C[C@]2(C)[C@H]2CC[C@@]3(C)[C@@H](c4ccoc4)OC(=O)[C@H]4O[C@]43[C@]12C [OBACUNONE-7-METHOXIME],29
23,CC(=O)O/N=C1\C[C@H]2C(C)(C)OC(=O)C=C[C@]2(C)[C@H]2CC[C@@]3(C)[C@@H](c4ccoc4)OC(=O)[C@H]4O[C@]43[C@]12C [OBACUNONE-7-OXIME ACETATE],21
24,CC1(C)OC(=O)C=C[C@]2(C)[C@H]3CC[C@@]4(C)[C@@H](c5ccoc5)OC(=O)[C@H]5O[C@]54[C@]3(C)/C(=N/O)C[C@@H]12 [OBACUNONE-7-OXIME],25
25,CC1(C)OC(=O)C=C[C@]2(C)[C@H]3CC[C@@]4(C)[C@H](c5ccoc5)OC(=O)[C@H]5O[C@]54[C@]3(C)C(=O)C[C@@H]12 [OBACUNONE],68
26,CC1(C)O[C@H]2CC(=O)OC[C@]23[C@H]2CC[C@@]4(C)[C@@H]([C@@H]5CCOC5)OC(=O)[C@H]5O[C@]54[C@]2(C)C(=O)C[C@@H]13 [PERHYDROLIMONIN],29
